From publication PMC3954597 (Biochemistry, 2014)
Square brackets hold non-standard residues; d marks the D form. pY = N[C@@H](Cc1ccc(OP(=O)(O)O)cc1)C(=O)O

T1: PTP1B (Homo sapiens, UniProt P18031)
T1 sequence (P18031 1-321): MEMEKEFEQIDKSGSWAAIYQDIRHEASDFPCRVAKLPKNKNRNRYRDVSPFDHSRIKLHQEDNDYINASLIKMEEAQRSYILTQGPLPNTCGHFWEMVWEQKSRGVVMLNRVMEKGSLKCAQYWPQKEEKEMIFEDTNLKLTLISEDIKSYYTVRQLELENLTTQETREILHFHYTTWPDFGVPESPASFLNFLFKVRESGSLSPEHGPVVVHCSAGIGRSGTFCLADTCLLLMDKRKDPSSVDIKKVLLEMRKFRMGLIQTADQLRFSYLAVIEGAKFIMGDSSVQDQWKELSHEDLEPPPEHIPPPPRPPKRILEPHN

T2: R24M PTP1B (Homo sapiens, UniProt P18031, R24M)
T2 sequence (P18031 1-321 R24M): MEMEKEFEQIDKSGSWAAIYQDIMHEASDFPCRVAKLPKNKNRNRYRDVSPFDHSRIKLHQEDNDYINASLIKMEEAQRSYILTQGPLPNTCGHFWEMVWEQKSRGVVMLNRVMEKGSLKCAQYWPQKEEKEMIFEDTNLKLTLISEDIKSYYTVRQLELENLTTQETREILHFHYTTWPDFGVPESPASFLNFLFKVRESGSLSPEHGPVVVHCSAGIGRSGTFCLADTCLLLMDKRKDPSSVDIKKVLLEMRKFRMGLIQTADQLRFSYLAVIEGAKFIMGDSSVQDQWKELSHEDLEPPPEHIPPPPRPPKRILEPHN

T3: R47E PTP1B (Homo sapiens, UniProt P18031, R47E)
T3 sequence (P18031 1-321 R47E): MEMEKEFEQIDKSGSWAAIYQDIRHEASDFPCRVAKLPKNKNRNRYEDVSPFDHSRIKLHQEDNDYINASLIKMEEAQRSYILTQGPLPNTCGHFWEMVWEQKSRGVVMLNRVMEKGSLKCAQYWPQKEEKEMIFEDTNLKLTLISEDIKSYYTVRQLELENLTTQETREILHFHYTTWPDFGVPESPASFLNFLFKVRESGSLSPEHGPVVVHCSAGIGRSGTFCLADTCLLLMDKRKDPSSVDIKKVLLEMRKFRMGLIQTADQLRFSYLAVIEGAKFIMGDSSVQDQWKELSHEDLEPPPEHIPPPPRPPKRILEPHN

T4: SHP-2 (Homo sapiens, UniProt Q06124)
T4 sequence (Q06124 199-593): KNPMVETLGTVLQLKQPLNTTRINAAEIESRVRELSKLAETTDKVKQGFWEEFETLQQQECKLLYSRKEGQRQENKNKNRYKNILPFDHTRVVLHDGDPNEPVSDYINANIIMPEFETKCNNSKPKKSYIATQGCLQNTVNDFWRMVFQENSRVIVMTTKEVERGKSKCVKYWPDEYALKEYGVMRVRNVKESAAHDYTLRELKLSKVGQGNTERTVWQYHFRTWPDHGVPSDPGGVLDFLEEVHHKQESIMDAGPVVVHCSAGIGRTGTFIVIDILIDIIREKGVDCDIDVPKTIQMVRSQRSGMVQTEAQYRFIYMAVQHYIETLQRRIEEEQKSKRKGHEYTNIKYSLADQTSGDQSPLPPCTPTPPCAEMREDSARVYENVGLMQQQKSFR

T5: R47E PTP1B catalytic domain (amino acids 1-321) (human) (UniProt P18031)
T5 sequence: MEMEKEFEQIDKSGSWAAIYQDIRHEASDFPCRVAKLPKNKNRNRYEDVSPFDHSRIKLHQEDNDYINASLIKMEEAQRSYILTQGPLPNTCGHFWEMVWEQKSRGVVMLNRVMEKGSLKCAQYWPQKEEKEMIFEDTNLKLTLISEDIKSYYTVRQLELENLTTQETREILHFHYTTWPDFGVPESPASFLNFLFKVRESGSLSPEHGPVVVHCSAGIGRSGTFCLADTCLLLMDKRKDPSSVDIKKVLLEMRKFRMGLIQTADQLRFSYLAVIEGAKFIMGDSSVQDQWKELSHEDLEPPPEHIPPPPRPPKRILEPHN

T6: wild-type PTP1B catalytic domain (amino acids 1-321) (human) (UniProt P18031)
T6 sequence: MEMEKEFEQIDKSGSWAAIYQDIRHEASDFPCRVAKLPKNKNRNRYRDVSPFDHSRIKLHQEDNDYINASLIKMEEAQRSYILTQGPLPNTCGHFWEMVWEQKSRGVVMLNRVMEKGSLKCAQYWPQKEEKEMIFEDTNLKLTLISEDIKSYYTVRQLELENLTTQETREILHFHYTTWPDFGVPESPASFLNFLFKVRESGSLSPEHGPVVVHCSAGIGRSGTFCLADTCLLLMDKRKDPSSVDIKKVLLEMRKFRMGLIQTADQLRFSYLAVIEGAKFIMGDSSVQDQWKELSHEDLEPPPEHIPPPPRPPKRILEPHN

T7: R24M PTP1B catalytic domain (amino acids 1-321) (human) (UniProt P18031)
T7 sequence: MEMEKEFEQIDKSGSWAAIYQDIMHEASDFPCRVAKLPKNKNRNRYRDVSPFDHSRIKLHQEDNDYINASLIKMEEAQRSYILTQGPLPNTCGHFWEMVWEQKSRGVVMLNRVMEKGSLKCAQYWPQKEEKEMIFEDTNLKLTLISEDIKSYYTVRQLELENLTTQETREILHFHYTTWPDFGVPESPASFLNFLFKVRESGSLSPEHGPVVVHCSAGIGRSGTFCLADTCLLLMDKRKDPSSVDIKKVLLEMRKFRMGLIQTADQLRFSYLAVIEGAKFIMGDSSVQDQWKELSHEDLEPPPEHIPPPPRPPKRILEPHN


How the values were obtained:
[1] = target: T1, PTP1B; test: PTP assay, wild-type PTP1B; assay type: biochemical; details: for kcat/KM x 10^7: WT PTP1B aa 1–321, pH 7.4
How it was run: (§1)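 E. coli-expressed catalytic domains were used: wild-type, R24M or R47E PTP1B (aa 1–321), and SHP-1 (aa 205–595). Reactions started with PTP (0.5–20000 nM final) and dephosphorylation was monitored continuously at 282 nm. kcat, KM and kcat/KM came from initial-rate fits (Michaelis–Menten, or V = kcat[E][S]/KM when KM >> [S]) or from fits of progress curves.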

[2] = target: T2, R24M PTP1B; test: PTP assay, R24M PTP1B; assay type: biochemical; details: for Km / kcat / kcat/KM x 10^7: R24M PTP1B aa 1–321, pH 7.4; for WT/R24M: ratio of kcat/KM, WT over R24M PTP1B (fold reduction by the mutation)
How it was run: as §1

[3] = target: T3, R47E PTP1B; test: PTP assay, R47E PTP1B; assay type: biochemical; details: for Km / kcat / kcat/KM x 10^7: R47E PTP1B aa 1–321, pH 7.4; for WT/R47E: ratio of kcat/KM, WT over R47E PTP1B (fold decrease by the mutation)
How it was run: as §1

[4] = target: SHP-1 (Homo sapiens, UniProt P29350); details: catalytic domain; cited from earlier work
[5] = target: T4, SHP-2; details: catalytic domain; cited from earlier work
[6] = target: T5, R47E PTP1B catalytic domain (amino acids 1-321) (human)
[7] = target: T6, wild-type PTP1B catalytic domain (amino acids 1-321) (human)
[8] = target: T7, R24M PTP1B catalytic domain (amino acids 1-321) (human)

Sequence of SHP-1 (P29350 205-595): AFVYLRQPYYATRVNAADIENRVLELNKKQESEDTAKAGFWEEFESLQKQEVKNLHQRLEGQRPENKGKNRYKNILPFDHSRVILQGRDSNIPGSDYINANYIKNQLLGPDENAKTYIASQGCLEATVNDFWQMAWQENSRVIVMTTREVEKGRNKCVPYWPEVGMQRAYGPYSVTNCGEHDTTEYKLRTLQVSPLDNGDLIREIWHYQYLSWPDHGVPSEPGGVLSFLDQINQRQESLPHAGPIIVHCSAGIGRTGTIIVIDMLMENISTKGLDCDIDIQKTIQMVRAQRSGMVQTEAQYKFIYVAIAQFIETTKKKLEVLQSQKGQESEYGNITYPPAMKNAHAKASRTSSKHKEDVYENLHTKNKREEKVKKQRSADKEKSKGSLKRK

Row | Molecule | kcat/KM x 10^7 [1] | Km [2] | kcat [2] | kcat/KM x 10^7 [2] | WT/R24M [2] | Km [3] | kcat [3] | kcat/KM x 10^7 [3] | WT/R47E [3] | Km [4] | kcat [4] | kcat/KM x10^6 [4] | Km [5] | kcat [5] | kcat/KM x10^6 [5] | KM, steady-state dephosphorylation of the pY peptide [7] | further results
1 | Ac-AWGPLpYDEVQM-NH2 | 1.7 x 10^7 M^−1 s^−1 | 5 ± 0.5 µM | 36 ± 1 s⁻¹ | 0.72 x 10^7 M^−1 s^−1 | 2.3 | 5.6 ± 0.4 µM | 34 ± 2 s⁻¹ | 0.61 x 10^7 M^−1 s^−1 | 2.8 | – | – | – | – | – | – | – | –
2 | DPRGIpYDQVAG | 0.38 x 10^7 M^−1 s^−1 | 71 ± 1 µM | 36 ± 1 s⁻¹ | 0.051 x 10^7 M^−1 s^−1 | 7.6 | 23 ± 1 µM | 35 ± 1 s⁻¹ | 0.15 x 10^7 M^−1 s^−1 | 2.5 | – | – | – | – | – | – | – | –
3 | EEDNAWpYAA | 2.1 x 10^7 M^−1 s^−1 | 1.9 ± 0.1 µM | 35 ± 1 s⁻¹ | 1.8 x 10^7 M^−1 s^−1 | 1.2 | 9.5 ± 0.4 µM | 32 ± 1 s⁻¹ | 0.33 x 10^7 M^−1 s^−1 | 6.4 | – | – | – | – | – | – | – | kcat/KM x10^6 ([1]; WT catalytic domain aa 1–321, 100 mM HEPES pH 7.4, monitored at 282 nm): 21 x10^6 M^−1 s^−1
4 | EIFDFpYAA | – | – | – | – | – | – | – | – | – | 27 ± 4 µM | 32 ± 2 s⁻¹ | 1.2 x10^6 M^−1 s^−1 | 54 ± 6 µM | 26 ± 1 s⁻¹ | 0.48 x10^6 M^−1 s^−1 | – | –
5 | FDIDIpYAA | – | – | – | – | – | – | – | – | – | 13 ± 1 µM | 33 ± 1 s⁻¹ | 2.5 x10^6 M^−1 s^−1 | 39 ± 5 µM | 30 ± 2 s⁻¹ | 0.77 x10^6 M^−1 s^−1 | – | –
6 | FYDIDpYAA | – | – | – | – | – | – | – | – | – | 28 ± 2 µM | 66 ± 2 s⁻¹ | 2.4 x10^6 M^−1 s^−1 | 66 ± 13 µM | 50 ± 4 s⁻¹ | 0.75 x10^6 M^−1 s^−1 | – | –
7 | WAGDDpYAA | – | – | – | – | – | – | – | – | – | 45 ± 5 µM | 57 ± 2 s⁻¹ | 1.3 x10^6 M^−1 s^−1 | 68 ± 15 µM | 36 ± 3 s⁻¹ | 0.53 x10^6 M^−1 s^−1 | – | –
8 | Ac-AA[pY]DDAAA-NH2 (SMILES CC(=O)N[C@@H](C)C(=O)N[C@@H](C)C(=O)N[C@@H](Cc1ccc(OP(=O)(O)O)cc1)C(=O)N[C@@H](CC(=O)O)C(=O)N[C@@H](CC(=O)O)C(=O)N[C@@H](C)C(=O)N[C@@H](C)C(=O)N[C@@H](C)C(N)=O) [Ac-AApYDDAAA-NH2] | – | – | – | – | – | – | – | – | – | – | – | – | – | – | – | 6.5 µM | KM, steady-state dephosphorylation of the pY peptide [6]: 34 µM
9 | Ac-ARKRI[pY]AA-NH2 (SMILES CC[C@H](C)[C@H](NC(=O)[C@H](CCCNC(=N)N)NC(=O)[C@H](CCCCN)NC(=O)[C@H](CCCNC(=N)N)NC(=O)[C@H](C)NC(C)=O)C(=O)N[C@@H](Cc1ccc(OP(=O)(O)O)cc1)C(=O)N[C@@H](C)C(=O)N[C@@H](C)C(N)=O) [Ac-ARKRIpYAA-NH2] | – | – | – | – | – | – | – | – | – | – | – | – | – | – | – | 166 µM | KM, steady-state dephosphorylation of the pY peptide [6]: 31 µM
10 | Ac-AA[pY]IRKRA-NH2 (SMILES CC[C@H](C)[C@H](NC(=O)[C@H](Cc1ccc(OP(=O)(O)O)cc1)NC(=O)[C@H](C)NC(=O)[C@H](C)NC(C)=O)C(=O)N[C@@H](CCCNC(=N)N)C(=O)N[C@@H](CCCCN)C(=O)N[C@@H](CCCNC(=N)N)C(=O)N[C@@H](C)C(N)=O) [Ac-AApYIRKRA-NH2] | – | – | – | – | – | – | – | – | – | – | – | – | – | – | – | 89 µM | KM, steady-state dephosphorylation of the pY peptide [8]: 52 µM
